Assays:
[1] = target: T1, ATP-citrate synthase (Mus musculus) (UniProt Q91V92); experiment: In Vivo effect for the hypolipidemic activity on ATP-Citrate Lyase in CF1 mice after 16 days of oral administration at a dose of 10 mg/kg; assay type: organism-based; set-up: dose 10 mg/kg
T1 sequence (whole entry): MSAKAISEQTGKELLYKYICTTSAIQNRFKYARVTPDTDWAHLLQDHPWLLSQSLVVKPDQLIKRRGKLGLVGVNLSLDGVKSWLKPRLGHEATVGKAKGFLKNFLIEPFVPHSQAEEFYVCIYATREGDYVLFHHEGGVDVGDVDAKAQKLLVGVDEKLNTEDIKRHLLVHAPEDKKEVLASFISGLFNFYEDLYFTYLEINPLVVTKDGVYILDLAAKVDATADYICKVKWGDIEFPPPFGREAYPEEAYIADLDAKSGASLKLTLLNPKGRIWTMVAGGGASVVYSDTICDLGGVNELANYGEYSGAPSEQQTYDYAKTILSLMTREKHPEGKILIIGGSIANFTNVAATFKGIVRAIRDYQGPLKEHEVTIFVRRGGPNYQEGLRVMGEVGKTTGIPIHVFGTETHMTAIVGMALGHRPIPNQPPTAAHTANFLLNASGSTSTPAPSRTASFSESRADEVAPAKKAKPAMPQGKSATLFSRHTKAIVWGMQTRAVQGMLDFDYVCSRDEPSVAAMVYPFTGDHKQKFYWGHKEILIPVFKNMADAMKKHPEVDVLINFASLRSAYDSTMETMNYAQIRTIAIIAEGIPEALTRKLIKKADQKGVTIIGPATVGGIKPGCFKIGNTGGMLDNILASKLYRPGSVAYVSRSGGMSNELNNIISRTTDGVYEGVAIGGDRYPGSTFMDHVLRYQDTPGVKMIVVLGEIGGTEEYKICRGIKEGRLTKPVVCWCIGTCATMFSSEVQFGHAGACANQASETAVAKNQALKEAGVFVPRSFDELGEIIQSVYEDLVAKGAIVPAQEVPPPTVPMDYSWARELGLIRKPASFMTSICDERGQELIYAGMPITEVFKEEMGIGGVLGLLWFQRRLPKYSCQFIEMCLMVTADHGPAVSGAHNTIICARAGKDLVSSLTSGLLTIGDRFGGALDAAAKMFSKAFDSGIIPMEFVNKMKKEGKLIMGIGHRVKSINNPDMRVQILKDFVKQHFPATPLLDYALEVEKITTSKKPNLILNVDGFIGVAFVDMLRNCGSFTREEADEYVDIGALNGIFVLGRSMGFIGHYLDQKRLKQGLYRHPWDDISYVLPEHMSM
Procedure, shortened: (§1)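 CF1 male mice are dosed orally at 10–60 mg/kg per day for 16 days, with 1% CMC as the control vehicle. Liver is homogenized at 10% in 0.25 M sucrose + 0.001 M EDTA, pH 7.2. Enzymes are assayed by literature methods, with Lowry protein. Activity is given as % of control (X ± SD, N = 6), with p from Student's t test.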

[2] = target: Cholesterol 7-alpha-hydroxylase (Cytochrome P450 7A1) (Mus musculus, UniProt Q64505); experiment: In vivo effect on Cholesterol 7-alpha-hydroxylase activity in CF1 mice after 16 days at 60 mg/kg oral dose; assay type: functional, organism-based; set-up: dose 60 mg/kg, route oral; conditions: read-out: Control; procedure, shortened: as §1
[3] = system: Mus musculus; experiment: Compound was evaluated for the hypolipidemic activity in CF1 male mice at a dose of 60 mg/kg orally for Serum cholesterol at 16th day; assay type: functional; conditions: route oral
Procedure, shortened: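 CF1 male mice received the agent orally in 1% CMC at 10–60 mg/kg per day. Tail-vein blood was taken on days 9 and 16. Serum cholesterol was measured by modified Liebermann–Burchard on duplicate 25-µL samples, and serum triglyceride on day 16 in duplicate 50-µL samples. Values are % of vehicle control, mean ± SD, N = 6; Student's t test.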

[4] = system: Mus musculus; experiment: In Vivo effect for the hypolipidemic activity on Acetyl-CoA carboxylase in CF1 mice after 16 days administered orally at a dose of 10 mg/kg; assay type: functional; conditions: route oral; procedure, shortened: as §1
[5] = target: Acetyl-coenzyme A synthetase, cytoplasmic (Mus musculus) (UniProt Q9QXG4); experiment: In Vivo effect for the hypolipidemic activity on Acetyl-coenzyme A synthetase in CF1 mice after 16 days of oral administration at a dose of 60 mg/kg; assay type: functional, organism-based; set-up: dose 60 mg/kg; procedure, shortened: as §1
[6] = system: Mus musculus; experiment: In Vivo effect for the hypolipidemic activity on Acetyl-CoA carboxylase in CF1 mice after 16 days administered orally at a dose of 40 mg/kg; assay type: functional; conditions: route oral; procedure, shortened: as §1
[7] = system: Mus musculus; experiment: In Vivo effect for the hypolipidemic activity on Acetyl-CoA carboxylase in CF1 mice after 16 days administered orally at a dose of 60 mg/kg; assay type: functional; conditions: route oral; procedure, shortened: as §1
[8] = system: Mus musculus; experiment: In Vivo effect for the hypolipidemic activity on Hepatic lipoprotein lipase in CF1 mice after 16 days administered orally at a dose of 40 mg/kg; assay type: functional; conditions: route oral; procedure, shortened: as §1
[9] = system: Rattus norvegicus; experiment: Compound was evaluated for the hypolipidemic activity at 20 mg/kg per day orally for 14 days on protein content in rat LDL; assay type: functional; conditions: route oral
Procedure, shortened: (§2)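 Male Sprague–Dawley rats (~300 g) were dosed orally each day. Blood was drawn from the abdominal vein. Lipoprotein fractions (chylomicron, VLDL, LDL, HDL) were separated by the Hatch–Lees and Havel methods. Each fraction was assayed for cholesterol, triglyceride (enzymatic kit), neutral lipids, phospholipids and Lowry protein. Values are % of 1% CMC vehicle control, N = 6.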

[10] = system: Rattus norvegicus; experiment: Compound was evaluated for the hypolipidemic activity at 20 mg/kg per day orally for 14 days on cholesterol content in rat HDL; assay type: functional; conditions: route oral; procedure, shortened: as §2
[11] = system: Rattus norvegicus; experiment: Compound was evaluated for the hypolipidemic activity at 20 mg/kg per day orally for 14 days on cholesterol content in rat LDL; assay type: functional; conditions: route oral; procedure, shortened: as §2
[12] = system: Rattus norvegicus; experiment: Compound was evaluated for the hypolipidemic activity at 20 mg/kg per day orally for 14 days on triglycerides content in rat VLDL; assay type: functional; conditions: route oral; procedure, shortened: as §2
[13] = species on record: Mus musculus; experiment: In Vitro evaluation for the CF1 liver enzyme activity on Hepatic lipoprotein lipase at concentration 50 uM; assay type: functional
Procedure, shortened: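 Mouse liver enzymes assayed in vitro on 10% homogenates of CF1 male mouse liver, with test drug added at 50–200 μM. Each enzyme follows a published procedure. Protein is measured by Lowry. Activity is given as % of untreated control (X ± SD, N = 6).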

Acetyl-coenzyme A synthetase, cytoplasmic (Mus musculus), sequence (Q9QXG4 whole entry): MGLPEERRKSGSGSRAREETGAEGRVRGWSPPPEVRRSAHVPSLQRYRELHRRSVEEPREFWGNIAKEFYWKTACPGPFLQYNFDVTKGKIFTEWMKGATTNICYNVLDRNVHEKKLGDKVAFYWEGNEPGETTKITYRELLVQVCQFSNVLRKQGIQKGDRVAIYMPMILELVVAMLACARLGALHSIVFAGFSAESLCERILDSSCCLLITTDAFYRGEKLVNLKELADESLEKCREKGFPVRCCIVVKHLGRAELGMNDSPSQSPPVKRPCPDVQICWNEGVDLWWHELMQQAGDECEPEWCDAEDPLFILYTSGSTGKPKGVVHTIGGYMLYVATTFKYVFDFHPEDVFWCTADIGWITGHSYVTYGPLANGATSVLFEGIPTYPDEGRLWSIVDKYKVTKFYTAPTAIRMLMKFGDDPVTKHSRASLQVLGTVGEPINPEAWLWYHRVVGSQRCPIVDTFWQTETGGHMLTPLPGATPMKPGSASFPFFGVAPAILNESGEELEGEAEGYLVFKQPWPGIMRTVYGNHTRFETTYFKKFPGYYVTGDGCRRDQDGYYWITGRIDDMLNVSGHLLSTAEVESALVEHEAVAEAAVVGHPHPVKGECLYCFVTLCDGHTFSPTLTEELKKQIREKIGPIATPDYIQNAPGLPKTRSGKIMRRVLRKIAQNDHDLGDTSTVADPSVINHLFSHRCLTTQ
Cholesterol 7-alpha-hydroxylase (Cytochrome P450 7A1), sequence (Q64505 whole entry): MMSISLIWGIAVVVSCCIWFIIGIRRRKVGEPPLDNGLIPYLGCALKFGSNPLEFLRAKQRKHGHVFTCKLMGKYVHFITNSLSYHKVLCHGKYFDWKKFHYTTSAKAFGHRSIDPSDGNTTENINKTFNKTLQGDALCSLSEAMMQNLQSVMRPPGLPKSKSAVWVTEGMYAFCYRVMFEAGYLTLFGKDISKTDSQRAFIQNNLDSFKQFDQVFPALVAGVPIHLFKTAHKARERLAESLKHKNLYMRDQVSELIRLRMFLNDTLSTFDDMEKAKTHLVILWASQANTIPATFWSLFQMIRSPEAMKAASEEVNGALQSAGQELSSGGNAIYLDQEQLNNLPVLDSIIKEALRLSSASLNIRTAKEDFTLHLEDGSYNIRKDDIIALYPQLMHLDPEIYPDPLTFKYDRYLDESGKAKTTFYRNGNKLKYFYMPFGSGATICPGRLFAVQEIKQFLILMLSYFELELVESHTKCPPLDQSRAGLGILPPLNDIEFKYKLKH

Question: With `COc1ccc(C2C(=O)c3ccccc3C2=O)cc1` [ANISINDIONE] as the compound, how does the Control [1] read?
Answer: The Control was 70%.

Question: And the activity at 384 h [2]?
Answer: The activity at 384 h was 60%.

Question: And the Control [3]?
Answer: The Control was 62%.

Question: What about the Control [4] of the same compound?
Answer: Its Control is 89%.

Question: And the Control [5]?
Answer: Its Control is 99%.

Question: What about the Control [6] of the same compound?
Answer: The Control was 98%.

Question: What about the Control [7] of the same compound?
Answer: Its Control is 97%.

Question: And the Control [8]?
Answer: Its Control is 89%.

Question: And the Control [9]?
Answer: Its Control is 95%.

Question: What about the Control [10] of the same compound?
Answer: Its Control is 216%.

Question: And the Control [11]?
Answer: The Control was 18%.

Question: And the Control [12]?
Answer: The Control was 72%.

Question: And the Control [13]?
Answer: Its Control is 86%.

— ChEMBL document CHEMBL1123129, “Hypolipidemic activity of indan-1,3-dione derivatives in rodents” (J Med Chem, 1985)
